# From PubChem BioAssay
# Active and inactive are the calls of the source.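 The calls were made as follows, unless noted: active = viability loss from added drug above about 55%, and viability with drug at most 40%, in both replicates (limit read from the data, passing the limit was not always enough); inconclusive = both conditions met in only one replicate; inactive = neither replicate meets both conditions.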
# Assays:
# [1] = Her2 expression decrease, cell viability multiplex – SKBR3 breast tumor cells, AlphaScreen, ATP viability, primary screen (AID 461;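 active = Her2 level under about 52% in both replicate screens, with viability over 70% of control, limit read from the data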;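 as to Her2 level: lower value means less Her2 protein in the cells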;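 as to viability: percent of carrier control wells set as 100% viability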); conditions: SKBR3 Her2 protein level, 18-24 h, measured here: SKBR3 viability, ATP luminescence, at 10 µM
# [2] = target: Receptor tyrosine-protein kinase erbB-2 (Homo sapiens) (UniProt P04626); assay: as above; conditions: 18-24 h, at 10 µM, stronger effect = lower value
# Sequence of Receptor tyrosine-protein kinase erbB-2 (Homo sapiens) (P04626 whole entry, looked up): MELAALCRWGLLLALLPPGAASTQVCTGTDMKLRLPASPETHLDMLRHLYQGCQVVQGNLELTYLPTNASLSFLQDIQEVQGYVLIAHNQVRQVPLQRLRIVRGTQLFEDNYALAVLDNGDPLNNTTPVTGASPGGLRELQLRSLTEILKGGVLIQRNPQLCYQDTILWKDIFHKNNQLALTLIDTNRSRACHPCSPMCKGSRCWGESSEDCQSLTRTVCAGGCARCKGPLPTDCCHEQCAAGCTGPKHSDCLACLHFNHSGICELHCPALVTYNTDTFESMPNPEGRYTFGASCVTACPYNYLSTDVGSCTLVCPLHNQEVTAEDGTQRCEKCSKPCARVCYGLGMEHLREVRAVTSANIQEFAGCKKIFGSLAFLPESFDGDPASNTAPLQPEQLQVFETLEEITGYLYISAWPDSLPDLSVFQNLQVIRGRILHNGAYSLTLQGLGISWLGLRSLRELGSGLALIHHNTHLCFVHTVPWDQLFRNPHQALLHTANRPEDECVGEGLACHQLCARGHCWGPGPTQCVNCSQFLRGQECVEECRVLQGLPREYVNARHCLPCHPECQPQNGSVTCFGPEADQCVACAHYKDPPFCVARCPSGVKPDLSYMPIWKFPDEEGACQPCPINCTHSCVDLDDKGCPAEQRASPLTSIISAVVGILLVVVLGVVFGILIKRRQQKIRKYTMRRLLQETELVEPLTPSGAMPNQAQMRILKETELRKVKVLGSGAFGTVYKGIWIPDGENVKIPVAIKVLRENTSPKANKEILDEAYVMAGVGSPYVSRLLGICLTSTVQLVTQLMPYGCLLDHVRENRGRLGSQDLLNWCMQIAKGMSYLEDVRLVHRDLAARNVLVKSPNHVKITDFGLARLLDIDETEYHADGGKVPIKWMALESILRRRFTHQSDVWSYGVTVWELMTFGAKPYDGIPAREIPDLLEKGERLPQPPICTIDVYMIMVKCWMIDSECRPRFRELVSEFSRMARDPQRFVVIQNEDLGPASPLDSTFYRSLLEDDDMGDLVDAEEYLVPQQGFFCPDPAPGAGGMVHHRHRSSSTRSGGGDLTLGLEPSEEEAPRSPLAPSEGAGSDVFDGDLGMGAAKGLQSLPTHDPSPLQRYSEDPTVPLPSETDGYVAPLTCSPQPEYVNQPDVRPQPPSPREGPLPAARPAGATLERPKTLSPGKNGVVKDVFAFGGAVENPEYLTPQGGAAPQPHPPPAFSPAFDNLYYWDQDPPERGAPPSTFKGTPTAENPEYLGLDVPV
# [3] = reduced viability of SK-BR-3 breast cancer cells – cell-based, 24 h, human, pilot screen (AID 572;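 active = viability at or below 10% of carrier control in both of two separate runs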;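 also: compound exposure lasted between 18 and 24 h rather than exactly 24 h; 100% = carrier-treated control wells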); conditions: SK-BR-3 viability, CellTiter-Glo luminescence, at 10 µM, stronger effect = lower value
# [4] = HUVEC growth inhibition – cell-based, human, primary screen (AID 575;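 active = viability at or below 30% in both replicate assays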;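 also: 100% = median of untreated cell wells with 0.1% DMSO on each plate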); conditions: HUVEC proliferation, CellTiter-Glo luminescence, 72 h; at 10 µM; stronger effect = lower value
# In short: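 Test system: primary human umbilical vein endothelial cells. Quantity: 1250 cells/well. Compound: single 10 µM dose, 0.1% DMSO, from 5x medium stock. Timing: 72 h treatment at 37 °C. Detection: ATP-based CellTiter-Glo luminescent read. Benchmarks: vehicle and MePR control wells. Format: 384-well plates coated with collagen.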
# [5] = H69AR cell proliferation blockers – human, duplicate replicates, primary screen (AID 580;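 active = viability at or under a set limit in both replicates, limit being median viability minus 3 SD, cut at about 48% in these data, passing the limit was not always enough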;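 also: 100% = mean luminescence of untreated wells and 0% = no signal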); conditions: H69AR lung tumor cells viability, ATP luminescence, 72 h; at 10 µM; stronger effect = lower value
# [6] = MRP1 drug-resistance reversers in H69AR cells – cell-based, doxorubicin co-treatment, pilot screen (AID 601); conditions: CellTiter-Glo, 72 h, at 10 µM; for differential viability (reversal): stronger effect = higher value
# [7] = yeast transport mutant growth inhibition pilot in 384-well plates, post-Golgi transport modulator project (AID 636; in the data active = inhibition above about 31%); conditions: absorbance 615 nm, about 18 h, stronger effect = higher value
# [8] = growth suppression of yeast trafficking mutant, preliminary HTS, modulators of trafficking downstream of Golgi apparatus project, 1536-format plate, OD 615 nm (AID 637; in the data active = inhibition above about 30%); conditions: yeast transport mutant growth, absorbance 615 nm, 18 h; stronger effect = higher value
# [9] = H69AR cells + 2 uM doxorubicin, measured here: viability with 2 uM doxorubicin, stronger effect = lower value
# [10] = H69AR cells, compound alone cytotoxicity
SMILES,viability [1] [%],Her2 level [2],viability [3],viability [4],viability [5],differential viability (reversal) ([6]; H69AR cells + 2 uM doxorubicin),"viability [6, 9] [%]","viability [6, 10] [%]",inhibition [7],inhibition [8]
CCOC(=O)N1CCN(C(=O)CN(c2ccc(C)cc2)S(=O)(=O)c2c(C)noc2C)CC1,81.5,94% (inactive),81.5% (inactive),106% (inactive),86.1% (inactive),-0.005% (inactive),86.1,86.1,-4.73% (inactive),6.51% (inactive)
COc1ccc(NC(=O)Nc2ccc(C)cc2OC(F)F)cc1OC,95,79.5% (inactive),95% (inactive),88% (inactive),93% (inactive),6.81% (inactive),86.1,93,-3.95% (inactive),-6.67% (inactive)
O=C(c1ccco1)N1CCN(C(=O)C2CCN(S(=O)(=O)c3cccc4nsnc34)CC2)CC1,98.5,102% (inactive),98.5% (inactive),104% (inactive),83.5% (inactive),8.47% (inactive),75,83.5,-4.27% (inactive),-1.48% (inactive)
Cc1ccc(S(=O)(=O)N2CCN(S(C)(=O)=O)C2c2ccccc2)cc1 (stereo not given),82,96% (inactive),82% (inactive),103% (inactive),94.4% (inactive),-12% (inactive),106,94.4,0.13% (inactive),0% (inactive)
CCC(CC)C(=O)Nc1cccc(C(=O)NCc2ccco2)c1,94,104% (inactive),94% (inactive),100% (inactive),69.1% (inactive),-20.5% (inactive),89.6,69.1,-3.24% (inactive),-1.64% (inactive)
CN1CCc2nc(SCC(=O)Nc3ccc(F)cc3)c(C#N)cc2C1,90.5,91.5% (inactive),90.5% (inactive),94.2% (inactive),97% (inactive),-4.23% (inactive),101,97,-5.33% (inactive),4.1% (inactive)
CC(=O)c1c(C)nn(CC(O)COc2ccc3c(c2)CCC3)c1C (stereo not given),93.5,105% (inactive),93.5% (inactive),94.4% (inactive),87.4% (inactive),3.44% (inactive),83.9,87.4,1.33% (inactive),-6.03% (inactive)
COc1ccccc1C(=O)N1CCN(C(=O)c2ccncc2)CC1,122,106% (inactive),122% (inactive),88.6% (inactive),103% (inactive),13.7% (inactive),89.2,103,-3.73% (inactive),4.35% (inactive)
Cc1nn(-c2ccccc2)c2sc(C(=O)N3CCOCC3)cc12,88.5,84.5% (inactive),88.5% (inactive),71.9% (inactive),87.3% (inactive),-2.3% (inactive),89.6,87.3,-6% (inactive),-0.48% (inactive)
Cc1cccc(C(=O)N2CCC(n3nnc4cc(F)ccc43)CC2)c1,95,113% (inactive),95% (inactive),92.6% (inactive),86.4% (inactive),-3.98% (inactive),90.4,86.4,-3.21% (inactive),2.67% (inactive)
CC(=O)N(c1ccc(N(C(C)=O)S(=O)(=O)c2cccs2)cc1)S(=O)(=O)c1cccs1,90,104% (inactive),90% (inactive),85% (inactive),86% (inactive),-22.3% (inactive),108,86,-1.18% (inactive),1.15% (inactive)
COc1ccc(CN(C(=O)CNC(=O)c2ccco2)C(C(=O)NC2CCCC2)c2ccco2)cc1 (stereo not given),91,106% (inactive),91% (inactive),103% (inactive),95.4% (inactive),7.6% (inactive),87.8,95.4,-0.39% (inactive),-5.48% (inactive)
Cc1nnc(SCc2cnc(-c3ccccc3)o2)[nH]c1=O,94,86% (inactive),94% (inactive),86.7% (inactive),98% (inactive),12.2% (inactive),85.8,98,2.76% (inactive),-0.66% (inactive)
COc1ccc2ccccc2c1CN1CCN(C)CC1,97,94.5% (inactive),97% (inactive),75.1% (inactive),104% (inactive),7.19% (inactive),96.6,104,1.43% (inactive),-0.66% (inactive)
COC(=O)Nc1nc2c(C)cccc2s1,114,88% (inactive),114% (inactive),56.1% (inactive),85.4% (inactive),11.9% (inactive),73.5,85.4,1.18% (inactive),8.33% (inactive)
O=C(Nc1cc(Cl)ccc1Cl)c1noc2c1CCCC2,87.5,90.5% (inactive),87.5% (inactive),63.5% (inactive),83.5% (inactive),-3.4% (inactive),86.9,83.5,-0.51% (inactive),-5.5% (inactive)

SMILES,viability [1] [%],Her2 level [2],viability [3],viability [4],viability [5],differential viability (reversal) ([6]; H69AR cells + 2 uM doxorubicin),"viability [6, 9] [%]","viability [6, 10] [%]",inhibition [7],inhibition [8]
CCNS(=O)(=O)c1c(C)cc(N2CCCC2=O)cc1C,95.5,109% (inactive),95.5% (inactive),112% (inactive),98.8% (inactive),8.17% (inactive),90.6,98.8,-3.87% (inactive),-1.31% (inactive)
COc1ccccc1S(=O)(=O)n1cc(Cc2ccccc2)c(N)n1,96.5,86% (inactive),96.5% (inactive),96.4% (inactive),104% (inactive),5.54% (inactive),98.5,104,-2.37% (inactive),-6.51% (inactive)
CCN1C(=O)c2cccc3c(NC(=O)c4ccc5c(c4)OCCO5)ccc1c23,108,89% (inactive),108% (inactive),55.5% (inactive),52.2% (inactive),-20.3% (inactive),72.5,52.2,-4.81% (inactive),0.63% (inactive)
Cc1cccc(N(CC(N)=O)S(C)(=O)=O)c1C,102,100% (inactive),102% (inactive),107% (inactive),92% (inactive),4.79% (inactive),87.2,92,-2.76% (inactive),0.82% (inactive)
O=C(c1ccc2ccccc2n1)N1CCN(c2ccccc2)CC1,88.5,86% (inactive),88.5% (inactive),100% (inactive),112% (inactive),13.8% (inactive),98.6,112,-4.19% (inactive),-3.61% (inactive)
CCOC(=O)c1cc(-c2ccco2)nc2c1c(C)nn2CCC#N,96,101% (inactive),96% (inactive),98% (inactive),68.3% (inactive),-16.2% (inactive),84.5,68.3,4.05% (inactive),3.97% (inactive)
COc1ccccc1C(=O)n1nc(-c2ccc(Cl)cc2)nc1N,90,74.5% (inactive),90% (inactive),78.7% (inactive),71.2% (inactive),-13.7% (inactive),84.9,71.2,-5.06% (inactive),-8.5% (inactive)
N=c1c(C(=O)NCc2ccc3c(c2)OCO3)cc2c(=O)n3ccccc3nc2n1Cc1cccnc1,73.5,68% (inactive),73.5% (inactive),87% (inactive),78.8% (inactive),-0.53% (inactive),79.3,78.8,-2.47% (inactive),-2.3% (inactive)
CC1Cc2ccccc2N1S(=O)(=O)c1cccc(C(=O)OCC(=O)NC2CCS(=O)(=O)C2)c1 (stereo not given),88,82.5% (inactive),88% (inactive),89.1% (inactive),97.2% (inactive),12.3% (inactive),84.9,97.2,-6.4% (inactive),-3.61% (inactive)
Cc1onc(-c2c(Cl)cccc2Cl)c1C(=O)N1CCc2ccccc21,97,91.5% (inactive),97% (inactive),68.1% (inactive),61.6% (inactive),-24.3% (inactive),85.9,61.6,-0.93% (inactive),2.74% (inactive)
COc1ccc(S(=O)(=O)N2CCCC(C(=O)N3CCCCCC3)C2)cc1 (stereo not given),102,80% (inactive),102% (inactive),100% (inactive),88.2% (inactive),-3.65% (inactive),91.9,88.2,-5% (inactive),2% (inactive)
Nc1nc(N)nc(-c2ccccc2)n1,97.5,106% (inactive),97.5% (inactive),107% (inactive),99.8% (inactive),4.35% (inactive),95.4,99.8,-1.05% (inactive),-0.16% (inactive)
Cc1cc(C(F)(F)F)nn1Cc1ccc(C(=O)NCc2ccco2)o1,97,105% (inactive),97% (inactive),95.3% (inactive),89.9% (inactive),0.38% (inactive),89.5,89.9,-0.53% (inactive),0.82% (inactive)
COc1cccc(CN2CCN(C(=O)c3ccco3)CC2)c1OC,112,90% (inactive),112% (inactive),118% (inactive),103% (inactive),6.7% (inactive),96.5,103,-5.14% (inactive),0.95% (inactive)
c1cn(C23CC4CC(CC(C4)C2)C3)cn1,113,88% (inactive),113% (inactive),104% (inactive),92.3% (inactive),8.21% (inactive),84.1,92.3,-5.6% (inactive),1.94% (inactive)
COc1cc2c(C)nc(C)c(C#N)c2cc1OC,111,93.5% (inactive),111% (inactive),66.4% (inactive),86.6% (inactive),10.1% (inactive),76.5,86.6,-6% (inactive),-2.74% (inactive)
